Columns and labels:
[1] = molecular target: 72 kDa type IV collagenase (Homo sapiens, UniProt P08253); experiment: Inhibition of MMP2
Summary of the method: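 Gelatinase A (MMP-2) with synthetic substrate and inhibitor in sodium borate (50 mmol/l, pH 8.5), incubated 30 min at 37 °C. Then 0.03% TNBS added for a further 20 min and absorbance read at 450 nm.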

Aminopeptidase N = molecular target: T1, Aminopeptidase N (Sus scrofa, UniProt P15145); experiment: Inhibition of porcine kidney microsome APN assessed as L-Leu-p-nitroanilide hydrolysis
T1 sequence (P15145 whole entry): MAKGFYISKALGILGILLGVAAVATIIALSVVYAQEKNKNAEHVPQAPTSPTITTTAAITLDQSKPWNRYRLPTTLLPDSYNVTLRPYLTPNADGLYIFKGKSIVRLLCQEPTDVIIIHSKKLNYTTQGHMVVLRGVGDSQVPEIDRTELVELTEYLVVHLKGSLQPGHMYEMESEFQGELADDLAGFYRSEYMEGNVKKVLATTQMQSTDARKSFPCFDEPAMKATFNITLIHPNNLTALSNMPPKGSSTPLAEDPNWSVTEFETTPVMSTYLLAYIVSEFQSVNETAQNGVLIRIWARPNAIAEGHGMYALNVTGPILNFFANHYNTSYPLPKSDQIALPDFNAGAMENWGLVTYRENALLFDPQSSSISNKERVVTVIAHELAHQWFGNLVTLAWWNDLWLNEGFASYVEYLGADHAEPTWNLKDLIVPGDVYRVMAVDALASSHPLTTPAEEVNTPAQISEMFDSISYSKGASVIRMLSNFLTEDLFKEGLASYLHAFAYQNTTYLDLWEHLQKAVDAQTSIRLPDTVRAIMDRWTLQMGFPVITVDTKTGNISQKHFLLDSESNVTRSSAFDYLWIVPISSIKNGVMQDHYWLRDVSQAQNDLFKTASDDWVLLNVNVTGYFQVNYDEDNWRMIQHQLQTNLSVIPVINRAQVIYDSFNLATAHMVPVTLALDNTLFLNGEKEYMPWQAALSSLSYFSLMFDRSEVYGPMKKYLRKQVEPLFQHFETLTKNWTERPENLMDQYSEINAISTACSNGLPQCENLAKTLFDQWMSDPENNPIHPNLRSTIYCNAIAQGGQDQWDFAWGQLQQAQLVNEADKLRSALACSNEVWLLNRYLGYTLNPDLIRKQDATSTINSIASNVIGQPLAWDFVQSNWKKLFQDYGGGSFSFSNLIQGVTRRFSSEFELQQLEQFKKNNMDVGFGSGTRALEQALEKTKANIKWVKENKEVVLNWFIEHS
Summary of the method: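 Porcine kidney microsomal aminopeptidase, 4 mg/ml final, in PBS pH 7.2 at 37 °C. Inhibitor solutions made in assay buffer and adjusted to pH 7.5, preincubated with enzyme 30 min at room temperature.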

HL-60 = experiment: Antiproliferative activity against human HL60 cells after 48 hrs by MTT assay; format: functional, cell-based; settings: HL-60, 48 h
Summary of the method: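 HL-60 cells kept in RPMI1640 with 10% FBS at 37 °C, 5% CO2. Seeded 10,000 cells per well, grown 4 h, then exposed to 1600, 800, 400, 200 or 100 µg/ml for 48 h. Added 0.5% MTT, incubated 4 h, dissolved formazan in DMSO and read OD at 570 nm. Mean and SE of five independent experiments.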

Chain of 72 kDa type IV collagenase (P08253 whole entry): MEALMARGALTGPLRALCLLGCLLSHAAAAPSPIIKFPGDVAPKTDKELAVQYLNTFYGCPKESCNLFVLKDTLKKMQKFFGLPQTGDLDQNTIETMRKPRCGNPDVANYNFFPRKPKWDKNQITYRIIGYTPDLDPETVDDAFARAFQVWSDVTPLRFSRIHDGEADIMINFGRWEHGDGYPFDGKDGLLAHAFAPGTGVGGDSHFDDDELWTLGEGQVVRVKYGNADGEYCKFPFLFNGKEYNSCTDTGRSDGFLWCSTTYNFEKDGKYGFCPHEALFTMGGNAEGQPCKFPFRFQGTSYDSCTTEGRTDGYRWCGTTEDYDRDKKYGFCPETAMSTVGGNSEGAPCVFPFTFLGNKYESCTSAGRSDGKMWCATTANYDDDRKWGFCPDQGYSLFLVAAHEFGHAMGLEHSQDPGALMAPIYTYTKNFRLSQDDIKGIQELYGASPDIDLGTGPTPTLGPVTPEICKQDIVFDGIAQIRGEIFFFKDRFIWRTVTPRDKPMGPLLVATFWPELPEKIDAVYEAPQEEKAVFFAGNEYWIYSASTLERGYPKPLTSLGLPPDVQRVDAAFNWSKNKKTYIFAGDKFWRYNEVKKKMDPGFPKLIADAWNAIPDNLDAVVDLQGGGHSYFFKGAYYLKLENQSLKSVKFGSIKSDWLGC

| IC50 [1] [µM] | IC50 (Aminopeptidase N) [µM] | IC50 (HL-60) [µM] | Compound |
| --- | --- | --- | --- |
| 131 | 36 |  | CCCNC(=O)C[C@@H](NC(=O)/C=C/c1ccccc1)C(=O)NO |
|  | 189 |  | O=C(/C=C/c1ccccc1)N[C@H](CC(=O)Nc1ccc([N+](=O)[O-])cc1)C(=O)NO |
|  | 719 |  | O=C(/C=C/c1ccccc1)N[C@H](CC(=O)Nc1cccc(Cl)c1)C(=O)O |
|  | 2050 |  | O=C(/C=C/c1ccccc1)N[C@H](CC(=O)Nc1cccc2ccccc12)C(=O)NO |
|  | 349 |  | O=C(/C=C/c1ccccc1)N[C@H](CC(=O)Nc1ccc(Cl)cc1)C(=O)O |
|  | 263 |  | O=C(/C=C/c1ccccc1)N[C@H](CC(=O)Nc1ccccc1Cl)C(=O)O |
|  | 65.9 |  | CC(C)NC(=O)C[C@@H](NC(=O)/C=C/c1ccccc1)C(=O)NO |
| > 1000 | 438 |  | CCCCCCCCCCCCNC(=O)C[C@@H](NC(=O)/C=C/c1ccccc1)C(=O)NO |
|  | 18.5 |  | CCCCCCCCNC(=O)C[C@@H](NC(=O)/C=C/c1ccccc1)C(=O)NO |
|  | 115 |  | O=C(/C=C/c1ccccc1)N[C@H](CC(=O)Nc1ccccc1)C(=O)NO |
| > 1000 | 1440 |  | O=C(/C=C/c1ccccc1)N[C@H](CC(=O)Nc1cccc([N+](=O)[O-])c1)C(=O)NO |
|  | 962 |  | CCCCCCCCCCCCNC(=O)C[C@@H](NC(=O)/C=C/c1ccccc1)C(=O)O |
|  | 65.1 |  | O=C(/C=C/c1ccccc1)N[C@H](CC(=O)NCc1ccccc1)C(=O)NO |
|  | 204 |  | CCCCCNC(=O)C[C@@H](NC(=O)/C=C/c1ccccc1)C(=O)O |
| 179 | 18.1 |  | CCCCCCNC(=O)C[C@@H](NC(=O)/C=C/c1ccccc1)C(=O)NO |
| > 1000 | 86.6 |  | O=C(/C=C/c1ccccc1)N[C@H](CC(=O)Nc1ccccc1Cl)C(=O)NO |
| > 1000 | 1210 |  | O=C(/C=C/c1ccccc1)N[C@H](CC(=O)Nc1cccc(Cl)c1)C(=O)NO |
|  | 2200 |  | CC(C)NC(=O)C[C@@H](NC(=O)/C=C/c1ccccc1)C(=O)O |
|  | 190 |  | CCCCNC(=O)C[C@@H](NC(=O)/C=C/c1ccccc1)C(=O)O |
| 197 | 192 |  | O=C(/C=C/c1ccccc1)N[C@H](CC(=O)Nc1ccc(Cl)cc1)C(=O)NO |
| > 1000 | 1780 |  | O=C(/C=C/c1ccccc1)N[C@H](CC(=O)Nc1cccc([N+](=O)[O-])c1)C(=O)O |
|  | 273 |  | O=C(/C=C/c1ccccc1)N[C@H](CC(=O)Nc1ccc([N+](=O)[O-])cc1)C(=O)O |
| 232 | 11.1 | 780 | CCCCNC(=O)C[C@@H](NC(=O)/C=C/c1ccccc1)C(=O)NO |
| 197 | 17.4 |  | CCCCCNC(=O)C[C@@H](NC(=O)/C=C/c1ccccc1)C(=O)NO |
| > 1000 | 739 |  | O=C(/C=C/c1ccccc1)N[C@H](CC(=O)Nc1cccc2ccccc12)C(=O)O |
|  | 207 |  | O=C(/C=C/c1ccccc1)N[C@H](CC(=O)NCc1ccccc1)C(=O)O |
| > 1000 | 232 |  | CCCCCCCCNC(=O)C[C@@H](NC(=O)/C=C/c1ccccc1)C(=O)O |
| > 1000 | 232 |  | O=C(/C=C/c1ccccc1)N[C@H](CC(=O)Nc1ccccc1)C(=O)O |
|  | 9110 |  | CCCNC(=O)C[C@@H](NC(=O)/C=C/c1ccccc1)C(=O)O |
|  |  | 920 | CC(C)C[C@H](NC(=O)[C@@H](O)[C@H](N)Cc1ccccc1)C(=O)O [UBENIMEX] |
